Experimental findings from ChEMBL document CHEMBL4819106, “Aminopyrazole based CDK9 PROTAC sensitizes pancreatic cancer cells to venetoclax” (Bioorg Med Chem Lett, 2021) are described below.

The test system of one assay is MIA PaCa-2. The experiment in a line: Antiproliferative activity against human MIA PaCa-2 cells assessed as cell growth inhibition at 5 uM measured after 3 days by Prestoblue assay relative to control. The class given is functional. Particulars: MIA PaCa-2, 72 h, time 3 day, read-out: GI. In outline: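 MiaPaCa2 cells were exposed for 3 days to single agents (Bcl2-family inhibitors or CDK9 degrader) at equimolar concentration. Viability was read by PrestoBlue.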

Assay [1] deals with Cyclin-dependent kinase 7 (Homo sapiens) (UniProt P50613). The experiment in a line: Inhibition of CDK7 in human HEK293 cells assessed as reduction in CDK7 level at 10 uM incubated for 24 hrs by Western blot analysis. Format: cell-based. An outline of the steps: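 HEK293 cells were treated at indicated concentrations for 24 h. Lysates were analysed by western blot and probed for CDK family members, including CDK7 and CDK9.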
Sequence of Cyclin-dependent kinase 7 (Homo sapiens) (P50613 whole entry): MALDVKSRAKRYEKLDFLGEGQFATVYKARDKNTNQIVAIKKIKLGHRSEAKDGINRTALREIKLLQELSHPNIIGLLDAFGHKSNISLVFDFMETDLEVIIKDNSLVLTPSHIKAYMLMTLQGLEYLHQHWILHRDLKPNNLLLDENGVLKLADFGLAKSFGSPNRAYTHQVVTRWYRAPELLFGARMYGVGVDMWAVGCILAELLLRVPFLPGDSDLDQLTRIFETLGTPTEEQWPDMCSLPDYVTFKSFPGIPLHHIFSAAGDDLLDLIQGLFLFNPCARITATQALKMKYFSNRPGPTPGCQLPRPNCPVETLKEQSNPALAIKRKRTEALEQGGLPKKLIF
In general terms: A western blot detects proteins with antibodies after separation by electrophoresis.

Assay [2] addresses T1, Protein cereblon/Cyclin-dependent kinase 9 (Homo sapiens, UniProt P50750+Q96SW2). In words: Protac activity at CDK9/CRBN in human HEK293 cells assessed as degradation of CDK9 at 0.01 to 10 uM incubated for 24 hrs by Western blot analysis. The class given is cell-based. Particulars: dose 0.01-10 µM. In outline:
(§1)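 HEK293 cells were treated with increasing concentrations (0.01–10 μM) for 24 hr. Lysates were analysed by western blot for CDK9 degradation.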
Target sequence in this assay (P50750 whole entry, looked up): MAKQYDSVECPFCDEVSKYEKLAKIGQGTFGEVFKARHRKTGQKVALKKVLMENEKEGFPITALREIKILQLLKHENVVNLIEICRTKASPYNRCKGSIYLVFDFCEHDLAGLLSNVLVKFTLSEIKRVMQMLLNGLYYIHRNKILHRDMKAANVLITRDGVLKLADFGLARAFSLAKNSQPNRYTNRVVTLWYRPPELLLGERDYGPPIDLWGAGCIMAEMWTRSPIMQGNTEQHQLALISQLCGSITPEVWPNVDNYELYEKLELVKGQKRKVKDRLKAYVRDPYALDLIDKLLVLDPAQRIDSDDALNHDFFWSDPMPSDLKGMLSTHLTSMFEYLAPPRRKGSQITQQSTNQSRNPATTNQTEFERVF
Target sequence in this assay (Q96SW2 whole entry, looked up): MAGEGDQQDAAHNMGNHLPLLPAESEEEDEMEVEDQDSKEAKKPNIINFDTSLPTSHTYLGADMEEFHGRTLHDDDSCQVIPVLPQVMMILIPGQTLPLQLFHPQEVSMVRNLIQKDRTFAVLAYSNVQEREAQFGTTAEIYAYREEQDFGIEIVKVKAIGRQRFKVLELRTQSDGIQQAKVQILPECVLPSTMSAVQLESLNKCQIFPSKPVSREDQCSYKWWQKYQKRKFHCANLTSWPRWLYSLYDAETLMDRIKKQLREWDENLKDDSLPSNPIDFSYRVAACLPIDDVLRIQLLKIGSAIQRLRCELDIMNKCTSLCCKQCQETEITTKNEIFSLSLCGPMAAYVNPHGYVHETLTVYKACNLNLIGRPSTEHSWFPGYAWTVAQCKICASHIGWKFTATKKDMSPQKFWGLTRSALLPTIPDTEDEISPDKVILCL

The target of assay [3] is T1, Protein cereblon/Cyclin-dependent kinase 9. In words: Protac activity at CDK9/CRBN in human HEK293 cells assessed as degradation of CDK9 incubated for 24 hrs by Western blot analysis. The class given is cell-based. An outline of the steps:
as §1
Target sequence in this assay (P50750 whole entry): as the sequence (P50750 whole entry, looked up) above
Target sequence in this assay (Q96SW2 whole entry): as the sequence (Q96SW2 whole entry, looked up) above

In assay [4] the target is T2, Cyclin-dependent kinase 5 (Homo sapiens, UniProt Q00535). The experiment in a line: Binding affinity to CDK5 (unknown origin).
T2 sequence (Q00535 whole entry): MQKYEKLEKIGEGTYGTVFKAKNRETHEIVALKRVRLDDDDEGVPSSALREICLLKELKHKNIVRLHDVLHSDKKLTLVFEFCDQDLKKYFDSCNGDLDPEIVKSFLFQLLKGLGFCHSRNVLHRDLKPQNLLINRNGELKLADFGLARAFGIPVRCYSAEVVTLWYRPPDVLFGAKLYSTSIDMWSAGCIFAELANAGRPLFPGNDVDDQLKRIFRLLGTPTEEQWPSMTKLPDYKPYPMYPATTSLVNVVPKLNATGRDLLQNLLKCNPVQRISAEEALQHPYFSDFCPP
Assay [5] has as its target T2, Cyclin-dependent kinase 5. The experiment in a line: Inhibition of CDK5 (unknown origin).
Assay [6] has as its target T3, Cyclin-dependent kinase 9 (Homo sapiens, UniProt P50750). The experiment in a line: Binding affinity to CDK9 (unknown origin).
The target of assay [7] is T3, Cyclin-dependent kinase 9. The experiment in a line: Inhibition of CDK9 (unknown origin).

pIC50, pKd: −log10 of the molar value. Active and inactive are the calls of the source. The rule behind the calls is not given here.

T3 sequence (P50750 whole entry): as the sequence (P50750 whole entry, looked up) above

On to `CC1(C)CCC(c2ccc(Cl)cc2)=C(CN2CCN(c3ccc(C(=O)NS(=O)(=O)c4ccc(N[C@H](CCN5CCOCC5)CSc5ccccc5)c(S(=O)(=O)C(F)(F)F)c4)cc3)CC2)C1` [NAVITOCLAX], for which the inhibition of growth at 5 µM in the assay with MIA PaCa-2 worked out at 50%.
Regarding `CN1CC[C@H](c2c(O)cc(O)c3c(=O)cc(-c4ccccc4Cl)oc23)[C@H](O)C1`, the outcome in assay [1] was inactive.
Consider `O=C(COc1ccc(CC(=O)Nc2cc(C3CCC3)[nH]n2)cc1)NCCCCNc1cccc2c1C(=O)N(C1CCC(=O)NC1=O)C2=O` (centres undefined), for which the result in assay [2] was inactive.
On to `O=C(CCCOc1ccc(CC(=O)Nc2cc(C3CCC3)[nH]n2)cc1)NCCOCCOCCNc1cccc2c1C(=O)N(C1CCC(=O)NC1=O)C2=O` (centres undefined), for which the outcome in assay [2] was inactive.
Turning to `O=C(CCCOc1ccc(CC(=O)Nc2cc(C3CCC3)[nH]n2)cc1)NCCCOCCOCCOCCCNc1cccc2c1C(=O)N(C1CCC(=O)NC1=O)C2=O` (centres undefined), the result in assay [2] was inactive.
`O=C(COCCOCCOCCOc1ccc(CC(=O)Nc2cc(C3CCC3)[nH]n2)cc1)NCCCCNc1cccc2c1C(=O)N(C1CCC(=O)NC1=O)C2=O` (centres undefined): the outcome in assay [2] was inactive.
As to `O=C(COc1ccc(CC(=O)Nc2cc(C3CCC3)[nH]n2)cc1)NCCCOCCOCCOCCCNc1cccc2c1C(=O)N(C1CCC(=O)NC1=O)C2=O` (centres undefined), the result in assay [2] was inactive.
On the same count and under the same terms, the value for `O=C(COc1ccc(CC(=O)Nc2cc(C3CCC3)[nH]n2)cc1)NCCOCCOCCNc1cccc2c1C(=O)N(C1CCC(=O)NC1=O)C2=O` (centres undefined) was “inactive”.
In general, DC50 refers to the midpoint of the concentration-degradation curve. As for `O=C(COc1ccc(CC(=O)Nc2cc(C3CCC3)[nH]n2)cc1)NCCCCCCCCNc1cccc2c1C(=O)N(C1CCC(=O)NC1=O)C2=O` (centres undefined), the 50% degradation concentration (DC50) in assay [3] was determined as 1 µM.
`O=C(COCCOCCOCCOc1cccc(CC(=O)Nc2cc(C3CCC3)[nH]n2)c1)NCCOCCOCCNc1cccc2c1C(=O)N(C1CCC(=O)NC1=O)C2=O` (centres undefined): the outcome in assay [2] was inactive.
By pKd is commonly meant the negative decadic logarithm of the Kd, by convention in mol/L. The low end stands for a large Kd, the high end for a small Kd. The pIC50 is −log10 of the IC50, conventionally taken in molar units. Regarding `COc1ccc(CC(=O)Nc2cc(C3CCC3)[nH]n2)cc1`, the pKd in assay [4] is 6.64; in assay [6], 5.97. In addition, the negative logarithm of the IC50 (pIC50) in assay [5] is 7.49; in assay [7], 5.97.
